SR-BI DiI-HDL act: enhances SR-BI lipid uptake from DiI-HDL; activation, % at 12.5 µM; AID 504775; actives 0.096% (n = 320,000); CHO ldlA[mSR-BI] cells, DiI-HDL uptake fluorescence, 3 h; 100 = double the neutral-control signal;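 active = mean replicate activation of at least 60% and every replicate at or above 60%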;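 note: 0% = median plate neutral-control signal and 100% = twice that signal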
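system = CHO ldlA[mSR-BI] cells, LDL receptor-null, SR-BI overexpressing | medium = Ham's F12 with 0.5% BSA, HEPES 25 mM, pH 7.4 | probe or stimulus = DiI-HDL 10 µg/mL | compound dosing = single-point compound dose | incubation = compound exposure 3 h, 37 °C | technique = DiI fluorescence, bottom read | read-out = cell-associated DiI fluorescence as measure of HDL uptake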
Xi reactivation: activators of X-chromosome reactivation in mouse fibroblasts; XiGFP mouse fibroblasts, % GFP-positive cells imaging, 3 d; cells co-treated with 5-aza-dC sensitizer; scaled so ellipticine positive control = 100%; activation, % at 7.58 µM; actives 0.055% (n = 360,000); AID 743238;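 active = mean normalized replicate activation at least 10% and every replicate at or above 10%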;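 note: 0% = median of on-plate neutral control wells and 100% = ellipticine 6 µM median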
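System: 68-5-11 XiGFP fibroblast line; Timing: 3 days compound exposure; Compound dosing: one concentration, pinned; Benchmarks: positive control ellipticine, 6 µM final; Buffer or medium: DMEM containing 5-aza-dC.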
dFosB activator: enhances mouse delta FosB homodimer DNA binding. AID 493131. activation, % at 25 µM. P13346. actives 0.99% (n = 340,000). purified delta FosB, TAMRA-CDK5 oligo fluorescence polarization; percent of positive-control signal above neutral wells;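 active = mean activation above about 17%, with every replicate also reaching it, limit read from the data, passing the limit was not always enough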
Target sequence (P13346 whole entry, looked up): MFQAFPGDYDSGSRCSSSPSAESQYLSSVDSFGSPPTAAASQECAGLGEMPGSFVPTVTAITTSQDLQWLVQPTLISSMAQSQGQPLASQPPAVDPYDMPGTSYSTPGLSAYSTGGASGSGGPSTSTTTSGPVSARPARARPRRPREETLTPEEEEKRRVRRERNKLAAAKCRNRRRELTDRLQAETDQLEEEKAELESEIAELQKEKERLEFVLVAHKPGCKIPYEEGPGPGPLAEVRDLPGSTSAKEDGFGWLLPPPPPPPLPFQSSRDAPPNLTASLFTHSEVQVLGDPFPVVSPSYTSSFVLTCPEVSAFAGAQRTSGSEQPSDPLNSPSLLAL
SR-BI DiI inh: mouse SR-BI HDL lipid transfer inhibition; ldlA[mSR-BI] CHO cells, DiI-HDL uptake fluorescence, 3 h; actives 0.96% (n = 320,000); inhibition, % at 12.5 µM; Q61009;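 active = mean replicate inhibition of at least 70% and a set share of replicates each scoring 70 or more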;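 note: 0% = median of neutral control wells and 100% = median of positive control wells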
Ecoli rRNA inh: inhibitors of bacterial rRNA selective over humanized ribosomes | GFP signal change (wild-type ribosome), % (test concentration not listed) | actives 1.6% (n = 350,000) | AID 720706 | E. coli WT GFP vs humanized-ribosome RFP mutants, fluorescence, 24 h; active compounds read low; DMSO median 0, no signal -100;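 active = significant combined selectivity score with lowered wild-type GFP, culture density cut under 30%, mutant RFP and density less affected; inactive = any of these conditions unmet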
PvdQ inh: P. aeruginosa PvdQ acylase inhibition; actives 0.063% (n = 340,000); inhibition, % at 10 µM; purified PvdQ acylase, fluorescence plate reader; in the data active = inhibition above about 30%, passing the limit was not always enough;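 note: 0% = vehicle neutral wells and 100% = reference inhibitor wells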
The depositor's hits bear a star; / = not tested or not shown. Rows were chosen to be rich in hits. Some 2.6% of all compounds tested hit in one or more screens of this group.

SMILES	SR-BI DiI-HDL act	Xi reactivation	dFosB activator	SR-BI DiI inh	Ecoli rRNA inh	PvdQ inh
COc1ccc(-c2cc(NC(=O)Cc3c[nH]c4ccccc34)ccc2N(C)c2cccnc2)cc1F	/	0	/	/	-10	/
Cc1ccc(-n2nc(C)cc2Nc2ncc(Cl)cc2Cl)cc1	-82	0	-7	82*	/	-4
Cc1ccc(-c2nn3c(C)nnc3s2)cc1NC(=O)c1ccc(-c2cccc(Cl)c2)o1	-73	/	-12	73*	/	-9
c1cnc(N2CCN(c3nc4ccccc4n4cnnc34)CC2)nc1	-14	/	1	14	/	1
Cn1cnc(S(=O)(=O)N2CCCC(c3cc(C(=O)Nc4ccc(F)c(Cl)c4)no3)C2)c1 (configuration not stated)	/	0	/	/	-25*	/
O=C(COc1ccc(/C=N/NS(=O)(=O)c2ccccc2)cc1)Nc1cccc(Cl)c1	-75	/	4	75*	/	-16
NC(=O)CSc1nnc(-c2cnccn2)n1-c1ccccc1	8	/	6	-8	/	-1
CCOC(=O)/C=c1\s/c(=C\c2ccc3cc(OC)ccc3c2)c(=O)n1CC(=O)NCc1ccc2c(c1)OCO2	-30	28*	-5	30	13	-12
COc1ccc(CC(=O)Nc2nc(-c3cc(OC)ccc3OC)cs2)cc1	-7	0	-8	7	-22*	-3
O=C(N1CCN(S(=O)(=O)c2ccc(Cl)cc2)CC1)n1ccnc1	65*	0	3	-65	6	-6
Cc1ccc(CCSc2ccc(F)cc2)cn1	/	0	/	/	-22*	/
COc1ccc(S(=O)(=O)Nc2ccc3c(c2)C(=O)N([C@@H](C)CO)C[C@@H](C)[C@@H](CN(C)S(=O)(=O)c2cn(C)cn2)OCCCC[C@H](C)O3)cc1	/	1	/	/	-1	/
CCOc1ccc(-n2cc(-c3ccccc3)c3c(N4CCOCC4)ncnc32)cc1	-82	0	2	82*	-1	-26
N/C(=N\OC(=O)c1ccc2c(c1)OCO2)c1cccnc1	6	0	-10	-6	3	-16
Cc1cccc(C(=O)N2CCCC(N3CCN(c4ccccc4F)CC3)C2)n1 (configuration not stated)	-16	0	5	16	4	-8
CC(=O)N1[C@H](CO)[C@@H]2c3ccccc3N(S(=O)(=O)c3ccccc3)C[C@@H]21	/	0	/	/	0	/
CC(=O)c1ccc(OCc2cc(C(=O)N3CCC(c4ccncc4)CC3)no2)cc1	13	0	-7	-13	-4	-11
Cc1ccccc1-n1cc(-c2ccc(Br)cc2)nc1SCC(N)=O	-8	0	-5	8	-41*	-8
CCc1ccc(/C=C2\SC(=S)N(CCCC(=O)Nc3ccccn3)C2=O)cc1	5	/	5	-5	/	-6
Cc1ccccc1OCCNC(=O)c1ccccc1Sc1ccccc1C#N	-24	/	-7	24	/	2
Cc1cc(C(=O)c2ccc3ccccc3c2)c(C)o1	/	0	/	/	-23*	/
Cc1c(NC(=O)c2nn3c(C(F)(F)F)cc(-c4ccccc4)nc3c2Cl)c(=O)n(-c2ccccc2)n1C	-29	0	-6	29	/	-7
CCCCNC(=O)C1(C)CCC(=O)N1CCOc1ccccc1 (configuration not stated)	/	0	/	/	-2	/
CCCCNS(=O)(=O)c1ccc(OC)c(Cl)c1Cl	7	/	-8	-7	/	10
Cc1cc(C)n(Cc2ccc(C(=O)N/N=C/c3ccc(-c4ccc([N+](=O)[O-])cc4)o3)o2)n1	-103	0	4	104*	-13	8
